In the library only some 4.4% were active in any assay of this set; here they are far more common.
TbMetRS inhib = T. brucei MetRS inhibitors, primary screen, biochemical, luminescence | 360,000 compounds, 0.4% hits | AID 624268, 2012 | methionyl-tRNA synthetase (Trypanosoma brucei brucei) | purified T. brucei MetRS, ATP depletion, Kinase-Glo luminescence | inhibition, % at 11.9 µM;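 active means inhibition above a per-plate cutoff of the control wells' mean inhibition plus 3 SD, cut at about 5.5% in these data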;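 further: 0% = DMSO wells median and 100% = median of wells with control inhibitor compound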
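Measured by: Kinase-Glo luciferase luminescence reporting remaining unconsumed ATP. Material: purified T. brucei MetRS enzyme. Doses: 11.9 µM compound single dose, 0.9% DMSO. Medium: HEPES buffer containing pyrophosphatase, BSA, spermine, DTT. Times: 15 min preincubation, 2 h reaction, all 25 °C. Reagent: methionine, ATP and bulk E. coli tRNA.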
m5-HT2A agonist = mouse Htr2a agonists via beta-arrestin recruitment, primary screen, cell-based, luminescence; AID 624169, 2012; activation, % at 7.6 µM; CHO-K1 mHTR2A beta-arrestin complementation; percent of 30 µM serotonin response; 360,000 compounds, 0.66% hits; 5-hydroxytryptamine receptor 2A (Mus musculus), P35363;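 active means activation above a run cutoff, the mean activation of all tested compounds plus 3 SD, cut at about 14% in these data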;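 further: 0% = plate median of compound wells and 100% = 30 µM serotonin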
Target sequence (P35363 whole entry, looked up): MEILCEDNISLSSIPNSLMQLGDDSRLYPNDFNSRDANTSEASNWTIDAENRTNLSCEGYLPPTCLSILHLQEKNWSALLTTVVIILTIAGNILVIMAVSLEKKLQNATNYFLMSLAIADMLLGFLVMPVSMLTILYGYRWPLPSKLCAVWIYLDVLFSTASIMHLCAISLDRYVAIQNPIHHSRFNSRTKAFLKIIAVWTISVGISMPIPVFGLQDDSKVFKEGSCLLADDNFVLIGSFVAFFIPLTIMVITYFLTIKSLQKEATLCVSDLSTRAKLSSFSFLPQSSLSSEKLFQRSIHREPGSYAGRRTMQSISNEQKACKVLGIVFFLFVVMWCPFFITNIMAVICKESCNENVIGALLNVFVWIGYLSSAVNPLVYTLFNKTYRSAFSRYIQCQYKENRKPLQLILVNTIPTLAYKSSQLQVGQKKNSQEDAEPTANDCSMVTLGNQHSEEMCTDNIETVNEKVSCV
AHR activator = AHR activators, primary screen, cell-based, luminescence, luciferase reporter, human | AHR-responsive luciferase reporter cells | activation, % at 5 µM | 320,000 compounds, 2.5% hits | AID 2796, 2010; in the data active means activation above about 47%;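 further: 0% = vehicle wells and 100% = reference agonist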
AI-2 QS modul = Vibrio harveyi AI-2 quorum sensing modulators, primary screen, JMH597 strain, luminescence/OD600 ratio; Vibrio harveyi JMH597 AI-2 luminescence/OD600 ratio, 9 h; stronger effect = lower value; strain lacks LuxN and CqsS sensors; 0 = neutral-control median; activity change, % at 7.5 µM; 300,000 compounds, 0.4% hits; AID 2094, 2009; in the data active means activity change below about -75%, passing the limit was not always enough;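 further: luminescence divided by OD600 gain over 9 h not by final OD600 alone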
MsrA inhibitor = bovine MsrA enzyme inhibitors, primary screen, biochemical, absorbance, HTS; Methionine sulfoxide reductase A (Bos taurus); purified bovine MsrA, absorbance read-out; inhibition, % at 15.5 µM; 360,000 compounds, 0.75% hits; AID 651718, 2012; in the data active means inhibition above about 4.5%;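 further: 0% = vehicle wells with enzyme and 100% = reference inhibitor wells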
MsrA act = bovine MsrA enzyme activators, primary screen, biochemical, absorbance, HTS. Methionine sulfoxide reductase A (Bos taurus). purified bovine MsrA, absorbance read-out. activation, % at 10.6 µM. 360,000 compounds, 0.3% hits. AID 602163, 2012; in the data active means activation above about 7.5%;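 further: 0% = vehicle and 100% = reference activator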
TbMetRS confirm = T. brucei MetRS inhibitors, confirmation, biochemical, luminescence. shares compounds with TbMetRS inhib. T. brucei MetRS enzyme, luminescence (ATP depletion). inhibition, % at 11.9 µM. 1,400 compounds, 93% hits; in the data active means inhibition above about 7%
Jurkat tox = Jurkat T cell cytotoxicity, cytotoxicity control for T. brucei MetRS inhibitor project, luminescence, high throughput. 1,400 compounds, 12% hits. Jurkat cells viability, ATP luminescence. shares compounds with TbMetRS inhib. inhibition, % at 8.3 µM. AID 624413, 2012; in the data active means inhibition above about 15%;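 further: 0% = vehicle and 100% = reference inhibitor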
Tb MetRS inh FP = T. brucei MetRS inhibitors, orthogonal assay for T. brucei MetRS inhibitor project, biochemical, fluorescence polarization; inhibition, % at 11.9 µM; shares compounds with TbMetRS inhib; 1,400 compounds, 44% hits; purified T. brucei MetRS; AID 651607, 2012; in the data active means inhibition above about 17%;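 further: 0% = vehicle wells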
Starred values were filed as active, the others as inactive; / = no result given.

SMILES	TbMetRS inhib	m5-HT2A agonist	AHR activator	AI-2 QS modul	MsrA inhibitor	MsrA act	TbMetRS confirm	Jurkat tox	Tb MetRS inh FP
C=CCn1c(COc2ccccc2F)nnc1SCC(=O)c1c[nH]c2ccccc12	13*	-1	15	16	0	-2	17*	2	7
O=C(Cn1cnc2ccccc2c1=O)N/N=C/c1ccc(Br)cc1	0	-6	0	-14	0	-1	/	/	/
Cc1ccc(-c2ccccc2)n1-c1ccc(C(=O)O)cc1	-1	0	-1	44	2	-5	/	/	/
CSC[C@H]1CN(Cc2ccccc2)C(=O)[C@@H]1CC(=O)Nc1ccc(Br)cc1	17*	-5	/	/	-1	-2	30*	0	11
Fc1ccc2[nH]c3c(N4CCc5ccccc5C4)ncnc3c2c1	58*	2	-3	32	1	-2	14*	50*	13
CNC(=O)N(O)C1N(/N=C/c2ccc(SC)cc2)C(=S)SC1(C)C (centres undefined)	0	-2	2	21	3	-6	/	/	/
OC(COc1ccc2cc(Br)ccc2c1)Cn1ccnc1 (centres undefined)	6.2*	3	10	10	-1	-2	13*	9	24*
Cc1ccccc1-n1cc(-c2ccc(Br)cc2)nc1SCC(N)=O	29*	-1	2	26	0	-2	39*	6	23*
Clc1ccc(SCc2nc3ccccc3[nH]2)cc1	17*	1	-1	8	1	-3	30*	8	13
COc1ccc(OCC(O)CNC(=O)Nc2ccc(F)cc2)cc1 (centres undefined)	5.7*	0	-3	39	-1	-5	18*	-6	15
C=CCN1C(=O)/C(=C/c2ccc(OC(C)=O)c(OCC)c2[N+](=O)[O-])SC1=S	0	-3	/	76	-1	0	/	/	/
O=C(NCc1cccc(Cl)c1)NCc1cccc(Cl)c1	6.2*	-2	7	13	0	-13	9.3*	9	8
CC(=O)c1cccc(NC(=O)C(C)OC(=O)CNC(=O)c2ccc(C)s2)c1 (centres undefined)	14*	-4	-1	42	0	-4	29*	1	11
O=c1c2c([nH]c3ccc(Br)cc13)CCCC2	14*	2	1	9	2	0	27*	5	14
CCN1C(=O)N[C@@H](CCc2ccccc2)C(C(C)=O)=C1C	0	-2	1	10	1	-2	/	/	/
CCCNC(=O)/C(C#N)=C1\N=C(NC(=O)c2ccco2)c2ccccc21	0	-5	-4	22	3	-3	/	/	/
CC(C)O/C(=N/S(=O)(=O)c1ccc(Cl)cc1)c1ccccc1	0	-1	/	/	-1	0	/	/	/
Cc1ccc2[nH]c3c(N4CCc5ccccc5C4)ncnc3c2c1	12*	2	15	34	1	-2	5	47*	9
O=c1c2ccccc2nnn1CSc1ccccc1F	2	-2	45	-2	0	-4	/	/	/
COc1ccc(CNc2ncnc3c2[nH]c2ccccc23)cc1	88*	-6	20	-71	1	-2	94*	24*	73*
COc1ccccc1N1CCN(C(=O)CSc2ncccc2-c2nc3ccccc3[nH]2)CC1	1	-2	9	-12	1	-2	/	/	/
CCN1CCCC1Cn1cnc2c([nH]c3ccc(Cl)cc32)c1=O (centres undefined)	10*	-1	9	10	3	-3	14*	0	14
CC1(Cc2ccccc2Cl)C(=O)Nc2ccc(OC(F)(F)F)cc21 (centres undefined)	0	4	/	/	0	-1	/	/	/
O=C(NNC(=O)C1CCN(S(=O)(=O)c2ccc(Cl)cc2)CC1)c1ccc(Cl)cc1	0	-2	2	14	0	-4	/	/	/
CN1CCCN(C(=O)/C=C/c2ccc(Cl)cc2Cl)CC1	8.0*	-6	14	23	-1	7	17*	-6	1
SMILES	TbMetRS inhib	m5-HT2A agonist	AHR activator	AI-2 QS modul	MsrA inhibitor	MsrA act	TbMetRS confirm	Jurkat tox	Tb MetRS inh FP
O=C(CSc1nc2ccccc2[nH]1)c1ccc(Cl)s1	1	3	-3	6	0	-1	/	/	/
COc1ccc(-c2nc3ncccn3c2Br)cc1	0	5	29	21	2	-10	/	/	/
CCO[C@@H]1OC(C(=O)NCc2nc3ccccc3[nH]2)=C[C@H](c2ccc(C(F)(F)F)cc2)[C@H]1CCCO	33*	-4	4	27	0	0	61*	3	38*
O=C1CC2(CCN(C(=O)C(=O)c3c[nH]c4ccccc34)CC2)Oc2ccccc21	20*	-8	-2	16	1	-2	33*	-4	18*
CCN(CC)CCN1C(=O)C2C(C(=O)Nc3ccc(C(C)C)cc3)C3C=CC2(O3)C1C(=O)NC1CCCCC1 (centres undefined)	-1	8	0	21	0	-3	/	/	/
CCOC(=O)C1CCN(Cc2cccc(Oc3ccccc3)c2)CC1	0	14	-2	33	-1	-1	/	/	/
CN(Cc1ccco1)C(=O)[C@@H](Cc1ccccc1)NC(=O)[C@H]1O[C@@H](n2ccc(=O)[nH]c2=O)[C@H](O)[C@@H]1O	/	/	/	/	0	/	/	/	/
O=C(Nc1ccc(C(=O)O)cc1)/C(=C\c1ccco1)NC(=O)c1ccc(Br)o1	0	3	-2	19	2	-5	/	/	/
c1cn(CCCNc2ncnc3nc[nH]c23)cn1	-1	-7	17	6	1	-2	/	/	/

Bioassay records deposited in PubChem by several laboratories.
